Source: ChEMBL document CHEMBL1126843, “Non-amine based analogues of lavendustin A as protein-tyrosine kinase inhibitors” (J Med Chem, 1993)

How the values were obtained:
[1] = target: Tyrosine-protein kinase Lck (Homo sapiens, UniProt P06239); assay: Inhibition of p56lck autophosphorylation; type: functional
[2] = (§1) Inhibition of c-erb B-2/HER2/neu receptor; type: functional
Summary of the method: (§2)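 HER2/neu immunoprecipitated from SK-BR-3 breast cancer cells (1-2 × 10^6 cells per assay) on plates coated with goat anti-mouse Ig and anti-HER2 mAb (20 μg/mL), blocked with gelatin/glycine. Lysates bound overnight on ice, then washed. Kinase reaction in 25 mM HEPES pH 7.2, 3 mM MnCl2, 20 mM MgCl2, 0.1% NP-40 and 1 µCi [γ-32P]ATP, 20 min at 25 °C. Products run on 7.5% reducing SDS-PAGE; inhibition calculated from densitometric band densities.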

[3] = Inhibition of epidermal growth factor receptor (EGFR) autophosphorylation; type: functional
[4] = as §1; summary of the method: as §2
[5] = Inhibition of epidermal growth factor receptor (EGFR)

Tyrosine-protein kinase Lck, sequence (P06239 whole entry): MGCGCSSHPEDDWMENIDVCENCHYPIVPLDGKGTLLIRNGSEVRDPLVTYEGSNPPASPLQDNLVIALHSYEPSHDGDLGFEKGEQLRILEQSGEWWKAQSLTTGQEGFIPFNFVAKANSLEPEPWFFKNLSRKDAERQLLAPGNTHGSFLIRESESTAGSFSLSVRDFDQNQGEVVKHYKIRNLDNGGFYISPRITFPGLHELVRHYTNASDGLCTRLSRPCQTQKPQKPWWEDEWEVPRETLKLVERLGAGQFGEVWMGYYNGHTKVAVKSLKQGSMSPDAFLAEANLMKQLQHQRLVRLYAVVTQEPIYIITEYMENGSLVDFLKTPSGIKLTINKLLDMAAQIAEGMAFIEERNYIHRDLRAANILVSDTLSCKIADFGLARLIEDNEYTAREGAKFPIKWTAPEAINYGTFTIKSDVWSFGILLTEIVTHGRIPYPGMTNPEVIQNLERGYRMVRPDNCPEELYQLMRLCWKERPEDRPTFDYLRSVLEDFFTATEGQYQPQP

IC50 [1] | IC50 [2] | IC50 [3] | Compound | IC50 [4] | IC50 [5]
1 µM | 4 µM | 20 µM | O=C(O)c1cc(CCc2cc(O)ccc2O)ccc1O |  | 
85 µM | 70 µM | 9 µM | O=C(O)c1cc(/N=C/c2cc(O)ccc2O)ccc1O |  | 
10 µM | 0.9 µM | 4 µM | O=C(O)c1cc(NCc2cc(O)ccc2O)ccc1O [LAVENDUSTIN C] |  | 
 | 0.2 µM | 5 µM | O=C(O)c1cc(/C=C/c2ccc(O)c(O)c2)ccc1O |  | 
8 µM | 9 µM | 7 µM | O=C(O)c1cc(N(Cc2ccccc2O)Cc2cc(O)ccc2O)ccc1O [LAVENDUSTIN A] |  | 

Compound | IC50 [1] | IC50 [2] | IC50 [3] | IC50 [4] | IC50 [5]
O=C(O)c1cc(/C=C/c2cc(O)ccc2O)ccc1O | 0.06 µM | 0.6 µM | 2 µM |  | 
O=C(O)c1cc(CCc2ccc(O)c(O)c2)ccc1O | 1 µM |  |  | 0.6 µM | 12 µM
